PAFAH1B3 inh = PAFAH1B3 enzyme inhibitors, primary screen, biochemical, fluorescence polarization, human | Platelet-activating factor acetylhydrolase IB subunit alpha1 (Homo sapiens), Q15102 | recombinant PAFAH1B3, FP-rhodamine probe | inhibition, % at 3.39 µM | hit rate 0.28% among 340,000;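 active means inhibition above the screen-wide average of all tested compounds plus 3 SD, cut at about 25% in these data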;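 further: 0% = enzyme with DMSO only and 100% = wells lacking PAFAH1B3 protein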
Target sequence (Q15102 whole entry, looked up): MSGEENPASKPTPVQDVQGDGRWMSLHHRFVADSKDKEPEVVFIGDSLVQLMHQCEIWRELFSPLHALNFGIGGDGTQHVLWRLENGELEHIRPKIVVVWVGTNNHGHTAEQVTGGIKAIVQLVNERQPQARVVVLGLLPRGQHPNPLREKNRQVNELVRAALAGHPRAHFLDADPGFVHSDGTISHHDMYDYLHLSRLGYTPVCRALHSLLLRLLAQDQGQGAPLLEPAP
PAFAH1B2 FP inh = PAFAH1B2 enzyme inhibitors, primary screen, biochemical, fluorescence polarization, human; Platelet-activating factor acetylhydrolase IB subunit alpha2 (Homo sapiens), P68402; recombinant PAFAH1B2, FP-rhodamine activity probe; inhibition, % at 3.39 µM; hit rate 1.2% among 340,000;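 active means inhibition above the mean of all tested compounds plus 3 SD, cut at about 24% in these data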;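 further: 0% = enzyme with DMSO and 100% = wells lacking PAFAH1B2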
UCH37 inh = inhibitors of human UCH37 deubiquitinase, primary screen, biochemical, Ub-AMC cleavage, fluorescence; hit rate 0.33% among 330,000; purified proteasome/UCH37; inhibition, % (test concentration not listed);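 active means mean inhibition over replicate wells above about 20%, limit read from the data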;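 further: 0% = compound-free wells with enzyme and 100% = wells lacking proteasome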
Target sequence (Q9Y5K5 whole entry, looked up): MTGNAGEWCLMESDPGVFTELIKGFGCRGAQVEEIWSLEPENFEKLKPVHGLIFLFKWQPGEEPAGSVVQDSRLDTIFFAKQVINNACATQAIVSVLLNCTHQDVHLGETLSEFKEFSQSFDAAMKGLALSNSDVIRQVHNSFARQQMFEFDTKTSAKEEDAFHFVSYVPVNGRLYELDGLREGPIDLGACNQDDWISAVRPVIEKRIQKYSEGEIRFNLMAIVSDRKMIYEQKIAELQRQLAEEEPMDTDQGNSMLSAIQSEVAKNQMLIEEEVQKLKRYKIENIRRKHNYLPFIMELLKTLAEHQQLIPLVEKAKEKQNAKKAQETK
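Material: Human UCH37 enzyme supplied as purified proteasome complex | Schedule: 30 min preincubation with enzyme, 25 min cleavage at room temperature | Detection: AMC fluorescence 355/460 nm | Measure: % inhibition of Ub-AMC cleavage fluorescence | Controls: Wells without proteasome as full block, compound-free enzyme plus substrate as uninhibited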
pPAFAH inh = pPAFAH enzyme inhibitors, primary screen, biochemical, fluorescence polarization, human | recombinant pPAFAH, FP-rhodamine probe fluorescence polarization | inhibition, % at 3.39 µM | hit rate 1.5% among 330,000 | AID 463082, 2010;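 active means inhibition above the mean inhibition across the screen plus 3 SD, cut at about 25% in these data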;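 further: inhibitors block binding of the rhodamine activity-based probe so polarization drops; 0% = enzyme with DMSO and 100% = wells lacking pPAFAH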
NR3A LBD binder = binders of NR3A ligand-binding domain, primary screen, biophysical, differential scanning fluorimetry, uHTS; NR3A LBD differential scanning fluorimetry, Tm shift; 0% = protein alone, 100% = glycine-bound protein; Tm shift relative to glycine control, % at 25 µM; hit rate 2.5% among 340,000;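 active means melting temperature shift of at least 10% of the positive control shift, at one fixed dose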
PAFAH2 inh = PAFAH2 enzyme inhibitors, primary screen, biochemical, fluorescence polarization, human; inhibition, % at 3.39 µM; recombinant PAFAH2, FP-rhodamine activity probe; Platelet-activating factor acetylhydrolase 2, cytoplasmic (Homo sapiens), Q99487; AID 492956, 2010; hit rate 0.99% among 340,000;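 active means inhibition above the mean over all tested compounds plus 3 SD, cut at about 30% in these data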;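 further: inhibitors block probe labeling of enzyme so polarization drops; 0% = enzyme with DMSO and 100% = wells lacking PAFAH2 protein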
The depositor's hits bear a star; i = inactive; / = no result given; + = active, no number. Compounds with a hit are over-represented: about 4.8% of the library has one in this group of screens.

SMILES | PAFAH1B3 inh | PAFAH1B2 FP inh | UCH37 inh | pPAFAH inh | NR3A LBD binder | PAFAH2 inh
CCCCOc1ccc(S(=O)(=O)NC(=O)NCc2ccc(OCCC)cc2)cc1 | 3.2 | 41.8* | -1.1 | 7.9 | 2.3 | 5.1
CO[C@H]1C=CO[C@@]2(C)Oc3c(C)c(O)c4c(O)c(c(C=NN5CCN(C)CC5)c(O)c4c3C2=O)NC(=O)C(C)=CC=C[C@H](C)[C@H](O)[C@@H](C)[C@@H](O)[C@@H](C)[C@H](OC(C)=O)[C@@H]1C | 19.3 | 2.8 | 6.4 | 30.5* | -3.0 | 9.9
Cc1ccc(C(=O)CSc2nsc(C)c2C#N)cc1 | 3.8 | 1.9 | 3.0 | 4.7 | 14.7* | -2.1
CC1=CC(C)(C)N(C(=O)CN2C(=O)c3ccccc3C2=O)c2ccccc21 | 5.4 | -0.9 | -2.1 | 6.8 | 12.0* | 0.7
COc1cc(O)cc2cc3c(c(O)c12)C(=O)CC(C)(O)O3 (centres undefined) | 19.3 | 7.0 | 8.5 | 25.1* | -1.8 | 12.6
CC(=NNC(=S)Nc1cc(S(=O)(=O)N2CCOCC2)ccc1Cl)c1ccccc1F | / | / | 2.5 | / | / | /
COc1ccc(NC(=O)Nc2cccc(OC)c2)cc1 | -1.6 | 4.0 | 1.7 | 3.1 | 25.1* | -7.2
Oc1ccc(C=Nc2ccc(N3CCOCC3)cc2)c(O)c1 | 2.2 | 8.7 | 5.4 | 25.6* | -22.8 | 13.6
CN(C)CCCNc1cc(C(C)(C)C)nc2c(-c3ccc(Cl)cc3)cnn12 | 8.2 | 2.9 | -221.7 | 20.6 | -0.9 | -0.3
CC(C)CC(=O)NC(=S)Nc1ccc(NC(=O)c2ccco2)cc1 | 5.3 | 6.2 | -0.4 | 1.4 | 19.1* | -4.1
Cc1ccccc1-n1c(C)cc(/C=C2/C(=N)N3C(c4ccccc4)=CSC3=NC2=O)c1C | -16.1 | -12.6 | -59.5 | -0.9 | -1.9 | -8.2
CCCCNC(=S)N(C)N=Cc1ccc(OCc2ccc(C(=O)OC)cc2)c(OC)c1 | / | / | 7.0 | / | / | /
O=C(NN=C1CCc2ccccc21)C1CC1 | / | / | 3.2 | / | / | /
O=C1[C@H](Cc2ccccc2)NCCCC[C@@H](c2ccc(Cl)cc2)N1Cc1ccc(Cl)cc1 | 1.0 | 10.7 | 0.6 | / | -18.9 | 7.9
Cc1cc(=O)oc2cc(OC(=O)c3ccco3)ccc12 | 9.1 | 3.8 | i | / | -1.0 | 14.3
O=C(COC(=O)c1ccc([N+](=O)[O-])cc1Cl)NCc1ccco1 | 7.6 | 6.1 | 3.7 | 7.0 | 2.7 | 7.0
Cc1cc(C)cc(NC(=S)NCc2ccc3[nH]c4c(c3c2)CCCC4)c1 | 7.7 | 0.7 | 2.3 | 13.4 | 17.1* | -0.1
Oc1ccc(C[C@H]2CNC(=S)N2CC2CCCN2C[C@H](Cc2ccc(O)cc2)N2C[C@H](Cc3ccccc3)N(CC3CCCCCC3)C2=S)cc1 (some centres undefined) | -15.9 | -6.5 | / | / | 19.9* | -29.0
COC(C(=O)NN=Cc1ccc(OCC(=O)N2CCOCC2)cc1)c1ccccc1 (centres undefined) | / | / | 3.1 | / | / | /
Cc1nc2cc(NCc3ccc(Cl)cc3)ccc2n1C | -2.0 | 27.6* | -2.4 | 0.7 | -0.8 | -1.6
Cn1cc(C(=O)NN=C/C(Br)=C\c2ccccc2)ccc1=O | / | / | 0.3 | / | / | /
CC(=O)Nc1nc(-c2ccc([N+](=O)[O-])cc2)cs1 | 7.2 | 7.3 | 6.7 | 0.8 | 1.3 | -4.4
Cc1ccc(C)c(NC(=S)NC(NC(=O)Cc2ccccc2)C(Cl)(Cl)Cl)c1 (centres undefined) | -30.1 | -19.4 | 1.5 | 3.9 | 20.3* | -42.1
CC(Cc1ccccc1)=NNC(=O)CNC(=O)c1cccc(F)c1 | / | / | 0.1 | / | / | /
Clc1cccc(NCc2cn3cccnc3n2)c1 | 1.6 | 9.4 | 1.3 | 1.3 | 10.9* | 0.8
SMILES | PAFAH1B3 inh | PAFAH1B2 FP inh | UCH37 inh | pPAFAH inh | NR3A LBD binder | PAFAH2 inh
O=C1C=CC(=O)c2c(O)c(N3CCN(CCOCCO)CC3)c(Br)c(O)c21 | 62.1* | 43.8* | / | / | -7.1 | 58.5*
Cc1ccccc1OCCC(=O)OCC(=O)NNC(=O)c1cccs1 | 5.5 | 4.8 | 0.3 | 24.9* | 1.7 | -3.7
Cc1ccc(C(=O)NNC(=S)Nc2cccc(Cl)c2Cl)cc1[N+](=O)[O-] | 3.4 | 7.5 | -1.9 | 15.8 | 18.0* | 21.2
O=C(Cc1ccccc1)ON=C1CCCc2ccccc21 | / | / | 1.3 | / | / | /
CCOc1cc(/C=C2\N=C(SCC)SC2=O)cc([N+](=O)[O-])c1OC(C)=O | 12.4 | 24.4* | 8.6 | 22.6 | 6.3 | 53.4*
Cc1onc(-c2ccccc2)c1C(=O)NN=C/C(Br)=C/c1ccccc1 | / | / | -1.2 | / | / | /
CC(CC(=O)Nc1ccc([N+](=O)[O-])cc1)=NNC(=O)c1ccccc1[N+](=O)[O-] | / | / | 6.7 | / | / | /
CC(=O)Nc1cc(OC(C)=O)c2nonc2c1OC(C)=O | 68.4* | 34.0* | 7.5 | 17.8 | -9.4 | 7.9
O=C(COC(=O)C12CC3CC(CC(C3)C1)C2)NNC(=O)c1ccccc1 | 6.2 | 40.0* | 2.7 | 1.4 | 0.5 | 2.9
O=C(CNS(=O)(=O)c1ccccc1)NCC(=O)OCc1ccc(Cl)cc1 | -0.3 | 27.3* | 1.7 | 4.8 | 0.5 | -1.6
O=C(Nc1ccc(NC(=O)c2cccs2)c(Cl)c1)c1cccs1 | -7.3 | -0.5 | 5.9 | 2.1 | 12.6* | -5.9
Cc1ccc(S(=O)(=O)N2CCOC2CNC(=O)C(=O)NCC(C)C)cc1 (centres undefined) | 3.8 | 1.6 | -1.2 | 0.7 | 0.3 | 0.7
O=C(NCc1cccnc1)/C(=C/c1ccc(-c2cccc(C(F)(F)F)c2)o1)NC(=O)c1ccccc1 | 5.1 | 5.1 | -12.7 | 29.8* | -1.3 | -7.1
Cc1cc(C)n(CC(=O)NN=Cc2ccc([N+](=O)[O-])s2)n1 | / | / | 12.8 | / | / | /
O=[N+]([O-])c1cc(Cl)cc(C=NNc2ccccn2)c1O | / | / | 1.4 | / | / | /
CCc1cc2c(=O)[nH]c(-c3ccncc3)nc2s1 | -3.5 | 4.5 | -33.9 | -0.9 | -3.7 | -4.3
O=C(O)c1ccc(Nc2nc(-c3ccccc3)cs2)cc1 | 8.4 | 24.6* | 4.5 | 8.2 | 4.1 | 13.9
COc1ccc(C=NS(=O)(=O)c2cccs2)cc1 | / | / | 1.9 | / | / | /
O=C1OC(Nc2cc(Br)cc3cccnc23)c2ccccc21 (centres undefined) | 69.0* | 18.3 | 3.9 | 29.7* | -3.0 | 22.3
C=CCc1cccc(/C=N/NC(=O)CCCNc2ccc(C)cc2)c1O | 5.9 | 7.0 | / | 18.1 | 12.3* | 3.0
O=C(Nc1cc(S(=O)(=O)Nc2ccc(Cl)cc2)ccc1N1CCCCC1)c1ccc(F)cc1Cl | -54.5 | -30.0 | -1.8 | 7.0 | 20.7* | -34.9
Cc1cc(NN=Cc2ccncc2)nc2ccccc12 | / | / | 2.8 | / | / | /
CCOc1ccc(NC(=O)CN(C)C(=O)c2cc(-c3ccc(OC)cc3)nc3ccccc23)cc1OCC | 3.4 | -1.4 | -81.4 | 2.1 | 6.3 | -1.2
O=C(Nc1ccc(-c2cn3c(n2)SCC3)cc1)c1ccc2ccccc2n1 | -3.8 | 0.3 | 3.3 | 0.3 | 21.5* | 3.7
CCN(CC)c1ccc(C(=O)O)cc1 | 6.9 | 2.1 | 1.1 | 1.8 | -0.3 | 0.3
Cc1nn(-c2ccccc2)cc1C(c1c(N)[nH]c(=S)[nH]c1=O)c1c(N)[nH]c(=S)[nH]c1=O | 24.3 | 8.3 | / | -0.7 | 15.9* | 5.2
